ChEMBL document CHEMBL2321728, “Vectorization efforts to increase Gram-negative intracellular drug concentration: a case study on HldE-K inhibitors” (J Med Chem, 2013)
Calls of active or inactive are those of the source. No cut-off for these calls is given here.

Key:
Escherichia coli [1] = assay: Antimicrobial activity against wild type Escherichia coli K1 measured after overnight incubation by serial dilution method in presence of erythromycin; format: functional
Escherichia coli [2] = assay: Antimicrobial activity against acrAB, tolC-deficient Escherichia coli str. K-12 substr. MG1655 measured after overnight incubation by serial dilution method in presence of erythromycin; format: functional
[3] = Inhibition of Escherichia coli HldE-kinase preincubated for 30 mins prior to substrate addition measured after 30 mins by luminescence assay
Method in brief: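 E. coli HldE (3 nM) preincubated with inhibitor for 30 min at room temperature in pH 7.5 Hepes buffer with MnCl2, KCl, Triton X-100, DTT and MBP. Reaction started with 0.2 μM β-heptose 7-phosphate and 0.2 μM ATP, run 30 min at room temperature. Remaining ATP measured by luciferase/luciferin luminescence. IC50 from 6–10 concentrations fitted to a Langmuir model.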

Escherichia coli [4] = assay: Antimicrobial activity against wild type Escherichia coli K1 after overnight incubation by checkerboard assay; format: functional
Method in brief: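 Checkerboard against E. coli K1 (018:K1:H7) wild type. Early to log phase preculture suspended in ca-MHB to a final inoculum of 5 × 10^5 CFU/mL. Combined serial dilutions of kanamycin, the unvectorized inhibitor or bis(3-aminopropyl)amine with erythromycin, in 2% DMSO. Incubated overnight at 35 °C; MIC of each combination read by visual inspection.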

Escherichia coli [5] = assay: Antimicrobial activity against acrAB, tolC-deficient Escherichia coli str. K-12 substr. MG1655 measured after overnight incubation by serial dilution method in presence of erythromycin in iron depleted medium; format: functional
Method in brief: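 MIC in M9 medium supplemented with D-glucose, thiamine, casein and apotransferrin (M9S), which is the iron-depleted medium. Erythromycin at 0.13 μg/mL. Inoculum 5 × 10^5 CFU/mL. Compound serial dilutions in 2% DMSO, overnight at 35 °C, visual read-out.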

Escherichia coli [6] = assay: Antimicrobial activity against wild type Escherichia coli K1 assessed as inhibition of LPS biosynthesis at 30 ug/ml after 5 hrs by SDS-PAGE analysis; format: functional, organism-based
Method in brief: (§1)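 LB-grown exponential cells (OD about 0.15) diluted to 5 × 10^5 CFU/mL and exposed to compound (water/DMSO 50/50) at 37 °C for about 5 h, to OD 0.2–0.4. OD-normalized pellets lysed in SDS/β-mercaptoethanol at 95–100 °C, then proteinase K 1 h at 55 °C. LPS resolved by 16% SDS-PAGE and silver stained.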

Escherichia coli [7] = assay: Antimicrobial activity against tolC-deficient Escherichia coli K1 measured after overnight incubation by serial dilution method in presence of erythromycin; format: functional
Escherichia coli [8] = assay: Antimicrobial activity against tolC-deficient Escherichia coli K1 assessed as inhibition of LPS biosynthesis at 32 ug/ml after 5 hrs by SDS-PAGE analysis; format: functional, organism-based; method in brief: as §1

Row | SMILES | MIC (Escherichia coli [1]) | MIC (Escherichia coli [2]) | IC50 [3] | MIC (Escherichia coli [5]) | MIC (Escherichia coli [7]) | MIC (Escherichia coli [4]) | inhibition (Escherichia coli [6]) | inhibition (Escherichia coli [8])
1 | Cc1cc(NC(=O)CN(C)C)cc(C)c1-c1cnnc(NCc2nc3cc(O)ccc3s2)n1 | > 64 µg/mL | 16 µg/mL | 880 nM | – | – | – | – | –
2 | CC[C@H]1OC(=O)[C@H](C)[C@@H](O[C@H]2C[C@@](C)(OC)[C@@H](O)[C@H](C)O2)[C@H](C)[C@@H](O[C@@H]2O[C@H](C)C[C@H](N(C)C)[C@H]2O)[C@](C)(O)C[C@@H](C)C(=O)[C@H](C)[C@@H](O)[C@]1(C)O [ERYTHROMYCIN] | – | – | – | – | – | 16 µg/mL | – | –
3 | NC[C@H]1O[C@H](O[C@H]2[C@H](O)[C@@H](O[C@H]3O[C@H](Cn4cc(CNC(=O)COc5ccc6sc(CNc7nncc(-c8c(Cl)cccc8Cl)n7)nc6c5)nn4)[C@@H](O)[C@H](N)[C@H]3O)[C@H](N)C[C@@H]2N)[C@H](O)[C@@H](O)[C@@H]1O | 8 µg/mL | 4 µg/mL | 98 nM | – | 2 µg/mL | – | inactive | –
4 | CN1CCN(CCOc2ccc3sc(CNc4nncc(-c5c(Cl)cccc5Cl)n4)nc3c2)CC1 | > 64 µg/mL | – | 110 nM | – | 32 µg/mL | – | – | inactive
5 | NCCNCCNC(=O)COc1ccc2sc(CNc3nncc(-c4c(Cl)cccc4Cl)n3)nc2c1 | 32 µg/mL | – | 110 nM | – | 8 µg/mL | – | – | inactive
6 | Cc1cc(NCCN(C)C)cc(C)c1-c1cnnc(NCc2nc3cc(O)ccc3s2)n1 | > 64 µg/mL | 16 µg/mL | 780 nM | – | – | – | – | –
7 | CN(C)CC(CN(C)C)NC(=O)COc1ccc2sc(CNc3nncc(-c4c(Cl)cccc4Cl)n3)nc2c1 | > 64 µg/mL | – | 420 nM | – | 32 µg/mL | – | – | inactive
8 | O=C(NCCOc1ccc2sc(CNc3nncc(-c4c(Cl)cccc4Cl)n3)nc2c1)[C@@H]1CSC(c2ccccc2O)=N1 | > 32 µg/mL | > 32 µg/mL | 660 nM | > 32 µg/mL | – | – | – | –
9 | COc1ccc2sc(CNc3nncc(-c4c(C)cc(NCCN(C)C)cc4C)n3)nc2c1 | > 64 µg/mL | 32 µg/mL | 82 nM | – | – | – | – | –
10 | NCCCN(CCCN)C(=O)COc1ccc2sc(CNc3nncc(-c4c(Cl)cccc4Cl)n3)nc2c1 | 8 µg/mL | – | 510 nM | – | 4 µg/mL | – | – | inactive
11 | O=C(NCCOc1ccc2sc(CNc3nncc(-c4c(Cl)cccc4Cl)n3)nc2c1)c1cc(=O)c(O)co1 | > 64 µg/mL | > 64 µg/mL | 71 nM | 2 µg/mL | – | – | – | –
12 | NC[C@H]1O[C@H](O[C@H]2[C@H](O)[C@@H](O[C@H]3O[C@H](CO)[C@@H](O)[C@H](N)[C@H]3O)[C@H](N)C[C@@H]2N)[C@H](O)[C@@H](O)[C@@H]1O [KANAMYCIN] | – | – | – | – | – | 8 µg/mL | – | –
13 | Cc1cc(NCCN(C)C)cc(C)c1-c1cnnc(NCc2nc3cc(OCCN)ccc3s2)n1 | > 64 µg/mL | – | 1400 nM | – | > 64 µg/mL | – | – | inactive
14 | NCCCN(CCCN)CCOc1ccc2sc(CNc3nncc(-c4c(Cl)cccc4Cl)n3)nc2c1 | 4 µg/mL | – | 630 nM | – | 2 µg/mL | – | – | inactive
15 | CCN1CCN(C(=O)NCCOc2ccc3sc(CNc4nncc(-c5c(C)cccc5O)n4)nc3c2)C(=O)C1=O | > 32 µg/mL | > 32 µg/mL | 520 nM | 8 µg/mL | – | – | – | –
16 | NCCN(CCN)CCNC(=O)COc1ccc2sc(CNc3nncc(-c4c(Cl)cccc4Cl)n3)nc2c1 | 8 µg/mL | – | 580 nM | – | 4 µg/mL | – | – | inactive

Further lines, with some results ahead:

Row | MIC (Escherichia coli [1]) | MIC (Escherichia coli [2]) | IC50 [3] | MIC (Escherichia coli [5]) | MIC (Escherichia coli [7]) | SMILES | MIC (Escherichia coli [4]) | inhibition (Escherichia coli [6]) | inhibition (Escherichia coli [8])
17 | > 64 µg/mL | 16 µg/mL | 16 nM | 16 µg/mL | – | CS(=O)(=O)NC(=O)COc1ccc2sc(CNc3nncc(-c4c(Cl)cccc4Cl)n3)nc2c1 | – | – | –
18 | > 64 µg/mL | 2 µg/mL | 1 nM | 1 µg/mL | – | O=C(COc1ccc2sc(CNc3nncc(-c4c(Cl)cccc4Cl)n3)nc2c1)NO | – | – | –
19 | > 64 µg/mL | – | 55 nM | – | – | O=C(COc1ccc2sc(CNc3nncc(-c4c(Cl)cccc4Cl)n3)nc2c1)NCCO | – | – | Active
20 | > 64 µg/mL | 2 µg/mL | 25 nM | 1 µg/mL | – | Cn1nc(O)c(=O)nc1SCCOc1ccc2sc(CNc3nncc(-c4c(Cl)cccc4Cl)n3)nc2c1 | – | – | –
21 | > 64 µg/mL | – | 19 nM | – | – | O=C(O)COc1ccc2sc(CNc3nncc(-c4c(Cl)cccc4Cl)n3)nc2c1 | – | – | –
22 | – | – | 69 nM | – | – | COc1ccc2sc(CNc3nncc(-c4c(C)cccc4O)n3)nc2c1 | – | – | –
23 | > 64 µg/mL | 4 µg/mL | 33 nM | 2 µg/mL | – | O=S(=O)(NCCOc1ccc2sc(CNc3nncc(-c4c(Cl)cccc4Cl)n3)nc2c1)c1ccc(O)c(O)c1 | – | – | –
24 | > 64 µg/mL | > 64 µg/mL | 30 nM | 32 µg/mL | – | O=C(COc1ccc2sc(CNc3nncc(-c4c(Cl)cccc4Cl)n3)nc2c1)OCc1cc(=O)c(O)cn1O | – | – | –
